Values after ≈ are worked out from the molar mass of the structure shown. Positions of bridges follow the written chain, without caps; N, C: chain ends. Non-standard residues stand in square brackets, D forms with d. Residues, ends and D or L forms follow the SMILES beside them. Nle = CCCC[C@H](N)C(=O)O; Orn = NCCC[C@H](N)C(=O)O Bounds are passed on as bounds.

Format in all cases: functional
The test system of experiment [1] is Candida albicans. Briefly: Antimicrobial activity against Candida albicans ATCC […] incubation in bactopeptone. Conditions: ATCC 64549. In outline:
(§1)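 Microplate killing assay in 1% Bactopeptone (pH 7.0). Log-phase organisms (BHI overnight, 2 h subculture, 37°C, washed), final ~2 × 10^5 cells/ml, with twofold peptide dilutions, 37°C humid chamber 2 h (or 20 h where stated). 5 μl drops plated on blood agar overnight; MMC99 = lowest concentration giving ≥99% inoculum reduction; duplicates.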

A short description of experiment [2]: Antimicrobial activity against Escherichia coli O6 K5 incubation in bactopeptone. In outline:
as §1

Experiment [3] has as its system Staphylococcus aureus. Briefly: Antimicrobial activity against Staphylococcus aureus 1800 (CCUG 1800) incubation in bactopeptone. Put shortly: as §1
Experiment [4] deals with Candida albicans. The experiment can be described thus: Antimicrobial activity against […] Candida albicans ATCC […] incubated in diluted brain heart infusion medium. The conditions noted are these: ATCC 6454. Put shortly: (§2)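 Log-phase cells (BHI overnight at 37°C with shaking, subcultured 2 h, washed) at about 2 × 10^5 cells/ml final, exposed to twofold peptide dilutions in duplicate or triplicate. Medium: BHIdil (1/100 of 3.4% BHI, pH 6.7–6.9) or 1% Bactopeptone (pH 7.0). 2 h at 37°C, humid. 5-μl drops plated on blood agar overnight for CFU. MMC99 is the lowest concentration giving ≥99% kill.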

Experiment [5] relates to Staphylococcus aureus. The experiment can be described thus: Antimicrobial activity against methicillin resistant Staphylococcus aureus MRS3525 incubated in diluted brain heart infusion medium. In outline: as §2
Experiment [6] can be described thus: Antimicrobial activity against Escherichia coli O6 K5 incubated in diluted brain heart infusion medium. In outline: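 Microplate assay in diluted BHI (1/100 of 3.4%, pH 6.7 to 6.9), log-phase cells at ~2 × 10^5 cells/ml, twofold peptide dilutions, 2 h at 37°C in humid chamber; drops plated on blood agar, CFU counted; MMC99 = minimum concentration giving ≥99% killing of inoculum; duplicates.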

The subject of experiment [7] is Staphylococcus aureus. The experiment can be described thus: Antimicrobial activity against methicillin resistant Staphylococcus aureus MRS3525 incubated in bactopeptone. Put shortly:
as §2

As usually defined, the MIC99 is the lowest concentration that inhibits either 99% of growth or 99% of the strains tested, depending on the study. Higher therefore signals weaker potency. Consider `CC[C@H](C)[C@H](NC(=O)[C@@H]1CSSC[C@H](NC(=O)[C@H](CCCCN)NC(=O)[C@@H](NC(=O)[C@H](C)NC(=O)[C@H](CCC(=O)O)NC(C)=O)[C@@H](C)O)C(=O)N[C@@H](Cc2ccccc2)C(=O)N[C@@H](C)C(=O)N[C@@H](Cc2c[nH]c3ccccc23)C(=O)N[C@@H](CCC(N)=O)C(=O)N[C@@H](CCCNC(=N)N)C(=O)N[C@@H](CC(N)=O)C(=O)N[C@@H](CCSC)C(=O)N[C@@H](CCCNC(=N)N)C(=O)N[C@@H](CCCCN)C(=O)N[C@@H](C(C)C)C(=O)N[C@@H](CCCNC(=N)N)C(=O)NCC(=O)N2CCC[C@H]2C(=O)N2CCC[C@H]2C(=O)N[C@@H](C(C)C)C(=O)N[C@@H](CO)C(=O)N1)C(=O)N[C@@H](CCCCN)C(=O)N[C@@H](CCCNC(=N)N)C(N)=O` (Ac-EATKCFAWQRNMRKVRGPPVSCIKR-NH2; disulfide 5-22), for which the MIC99 against Candida albicans [1] was over 200 µg/mL; in experiment [2], over 100 µg/mL; in the experiment on Staphylococcus aureus [3], 100 µg/mL (≈ 33.3 µM).
Taken in the same sequence, the figures for `CC[C@H](C)[C@H](NC(=O)[C@@H]1CSSC[C@H](NC(=O)[C@H](CCCCN)NC(=O)[C@@H](NC(=O)[C@H](C)NC(=O)[C@H](CCC(=O)O)NC(C)=O)[C@@H](C)O)C(=O)N[C@@H](Cc2ccccc2)C(=O)N[C@@H](CCC(N)=O)C(=O)N[C@@H](Cc2c[nH]c3ccccc23)C(=O)N[C@@H](CCCCN)C(=O)N[C@@H](CCCNC(=N)N)C(=O)N[C@@H](CC(N)=O)C(=O)N[C@@H](CCSC)C(=O)N[C@@H](CCCNC(=N)N)C(=O)N[C@@H](CCCCN)C(=O)N[C@@H](C(C)C)C(=O)N[C@@H](CCCNC(=N)N)C(=O)NCC(=O)N2CCC[C@H]2C(=O)N2CCC[C@H]2C(=O)N[C@@H](C(C)C)C(=O)N[C@@H](CO)C(=O)N1)C(=O)N[C@@H](CCCCN)C(=O)N[C@@H](CCCNC(=N)N)C(N)=O` (Ac-EATKCFQWKRNMRKVRGPPVSCIKR-NH2; disulfide 5-22) were 50 µg/mL (≈ 16.3 µM), 12 µg/mL (≈ 3.92 µM) and 25 µg/mL (≈ 8.17 µM).
Taken in the same sequence, the figures for `CC[C@H](C)[C@H](NC(=O)[C@@H]1CSSC[C@H](NC(=O)[C@H](CCCCN)NC(=O)[C@@H](NC(=O)[C@H](C)NC(=O)[C@H](CCC(=O)O)NC(C)=O)[C@@H](C)O)C(=O)N[C@@H](Cc2ccccc2)C(=O)N[C@@H](CCC(N)=O)C(=O)N[C@@H](Cc2c[nH]c3ccccc23)C(=O)N[C@@H](CCC(N)=O)C(=O)N[C@@H](CCCNC(=N)N)C(=O)N[C@@H](C)C(=O)N[C@@H](CCSC)C(=O)N[C@@H](CCCNC(=N)N)C(=O)N[C@@H](CCCCN)C(=O)N[C@@H](C(C)C)C(=O)N[C@@H](CCCNC(=N)N)C(=O)NCC(=O)N2CCC[C@H]2C(=O)N2CCC[C@H]2C(=O)N[C@@H](C(C)C)C(=O)N[C@@H](CO)C(=O)N1)C(=O)N[C@@H](CCCCN)C(=O)N[C@@H](CCCNC(=N)N)C(N)=O` (Ac-EATKCFQWQRAMRKVRGPPVSCIKR-NH2; disulfide 5-22) were 37 µg/mL (≈ 12.3 µM), 100 µg/mL (≈ 33.2 µM) and 50 µg/mL (≈ 16.6 µM).
The corresponding values for `CCCC[C@H](NC(=O)[C@H](CCCNC(=N)N)NC(=O)[C@H](CCC(N)=O)NC(=O)[C@H](Cc1c[nH]c2ccccc12)NC(=O)[C@H](CCC(N)=O)NC(=O)[C@H](Cc1ccccc1)NC(=O)[C@@H](N)CS)C(=O)N[C@@H](CCSC)C(=O)N[C@@H](CCCNC(=N)N)C(=O)N[C@@H](CCCCN)C(=O)N[C@H](C(=O)N[C@@H](CCCNC(=N)N)C(=O)O)C(C)C` (H-CFQWQR[Nle]MRKVR-OH) are 50 µg/mL (≈ 30.3 µM), 50 µg/mL (≈ 30.3 µM) and 50 µg/mL (≈ 30.3 µM).
With `CSCC[C@H](NC(=O)[C@H](CCCN)NC(=O)[C@H](CCCNC(=N)N)NC(=O)[C@H](CCC(N)=O)NC(=O)[C@H](Cc1c[nH]c2ccccc12)NC(=O)[C@H](CCC(N)=O)NC(=O)[C@H](Cc1ccccc1)NC(=O)[C@@H](N)CS)C(=O)N[C@@H](CCCNC(=N)N)C(=O)N[C@@H](CCCCN)C(=O)N[C@H](C(=O)N[C@@H](CCCNC(=N)N)C(=O)O)C(C)C` (H-CFQWQR[Orn]MRKVR-OH), the MIC99 was found to be 25 µg/mL (≈ 15.1 µM) in the experiment with Candida albicans [1], 25 µg/mL (≈ 15.1 µM) in experiment [2] and 50 µg/mL (≈ 30.3 µM) against Staphylococcus aureus [3].
As to `CCCC[C@H](NC(=O)[C@H](Cc1c[nH]c2ccccc12)NC(=O)[C@H](CCC(N)=O)NC(=O)[C@H](Cc1ccccc1)NC(=O)[C@@H](N)CS)C(=O)N[C@@H](CCCNC(=N)N)C(=O)N[C@@H](CC(N)=O)C(=O)N[C@@H](CCSC)C(=O)N[C@@H](CCCNC(=N)N)C(=O)N[C@@H](CCCCN)C(=O)N[C@H](C(=O)N[C@@H](CCCNC(=N)N)C(=O)O)C(C)C` (H-CFQW[Nle]RNMRKVR-OH), the results for the MIC99 (against Candida albicans [1]; in experiment [2]; in the experiment with Staphylococcus aureus [3]) were 25 µg/mL (≈ 15.3 µM), 50 µg/mL (≈ 30.5 µM) and 50 µg/mL (≈ 30.5 µM), respectively.
Take `CSCC[C@H](NC(=O)[C@H](CC(N)=O)NC(=O)[C@H](CCCNC(=N)N)NC(=O)[C@H](CCCN)NC(=O)[C@H](Cc1c[nH]c2ccccc12)NC(=O)[C@H](CCC(N)=O)NC(=O)[C@H](Cc1ccccc1)NC(=O)[C@@H](N)CS)C(=O)N[C@@H](CCCNC(=N)N)C(=O)N[C@@H](CCCCN)C(=O)N[C@H](C(=O)N[C@@H](CCCNC(=N)N)C(=O)O)C(C)C` (H-CFQW[Orn]RNMRKVR-OH): the MIC99 amounted to 25 µg/mL (≈ 15.3 µM) against Candida albicans [1], 25 µg/mL (≈ 15.3 µM) in experiment [2] and 50 µg/mL (≈ 30.5 µM) against Staphylococcus aureus [3].
In the case of H-AFQWQRNMRKVR-OH, the MIC99 against Candida albicans [4] is 12 µg/mL; in the experiment with Candida albicans [1], over 100 µg/mL; in the experiment on Staphylococcus aureus [5], 14 µg/mL; in experiment [6] it was over 25 µg/mL; in experiment [2] it was over 100 µg/mL; in the experiment with Staphylococcus aureus [7], over 100 µg/mL.
As for H-CAQWQRNMRKVR-OH, the figures for the MIC99 (against Candida albicans [4]; against Staphylococcus aureus [5]; in experiment [6]) were 12 µg/mL, 7 µg/mL and 12 µg/mL, respectively.
Regarding H-CFALKKAMKKVR-OH, the MIC99 was 25 µg/mL with Candida albicans [1], 25 µg/mL in experiment [2] and 50 µg/mL in the experiment on Staphylococcus aureus [3].
On to H-CFAWKRNMRKVR-OH, for which the MIC99 with Candida albicans [1] stood at 25 µg/mL; in experiment [2], 50 µg/mL; against Staphylococcus aureus [3], 25 µg/mL.
As to H-CFAWQRNMRKVR-OH, the MIC99 is 6 µg/mL in the experiment with Candida albicans [4]; 25 µg/mL in the experiment on Candida albicans [1]; 3.5 µg/mL in the experiment on Staphylococcus aureus [5]; 6 µg/mL in experiment [6]; 50 µg/mL in experiment [2]; 100 µg/mL against Staphylococcus aureus [7].
Turning to H-CFQAQRNMRKVR-OH, the MIC99 in the experiment on Candida albicans [4] is 12 µg/mL; in the experiment with Candida albicans [1], over 100 µg/mL; against Staphylococcus aureus [5], 14 µg/mL; in experiment [6], 25 µg/mL; in experiment [2] it was over 100 µg/mL; against Staphylococcus aureus [7] it was over 100 µg/mL.
With H-CFQWARNMRKVR-OH, the MIC99 was determined as 12 µg/mL against Candida albicans [4]; 50 µg/mL with Candida albicans [1]; 3.5 µg/mL in the experiment with Staphylococcus aureus [5]; 12 µg/mL in experiment [6]; 50 µg/mL in experiment [2]; 100 µg/mL against Staphylococcus aureus [7].
With H-CFQWKRAMRKVR-OH, the MIC99 (with Candida albicans [1]; in experiment [2]; against Staphylococcus aureus [3]) was 12 µg/mL throughout.
As for H-CFQWKRNMRKVR-OH, the MIC99 (with Candida albicans [1]; in experiment [2]; against Staphylococcus aureus [3]) was 25 µg/mL each time.
As for H-CFQWQANMRKVR-OH, the MIC99 is 12 µg/mL against Candida albicans [4], 7 µg/mL against Staphylococcus aureus [5] and 12 µg/mL in experiment [6].
Take H-CFQWQRAMRKVR-OH: the MIC99 with Candida albicans [4] was found to be 6 µg/mL; in the experiment on Candida albicans [1], 25 µg/mL; against Staphylococcus aureus [5] it was 3.5 µg/mL; in experiment [6], 6 µg/mL; in experiment [2], 25 µg/mL; against Staphylococcus aureus [7], 50 µg/mL.
H-CFQWQRNARKVR-OH: the MIC99 against Candida albicans [4] was 25 µg/mL; against Candida albicans [1] it was 50 µg/mL; against Staphylococcus aureus [5] it was 3.5 µg/mL; in experiment [6], 12 µg/mL; in experiment [2], 50 µg/mL; with Staphylococcus aureus [7], over 100 µg/mL.
Consider H-CFQWQRNMAKVR-OH, for which the MIC99 is 25 µg/mL in the experiment with Candida albicans [4]; over 100 µg/mL against Candida albicans [1]; 7 µg/mL against Staphylococcus aureus [5]; 25 µg/mL in experiment [6]; over 100 µg/mL in experiment [2]; over 100 µg/mL in the experiment on Staphylococcus aureus [7].
In the case of H-CFQWQRNMRAVR-OH, the MIC99 in the experiment with Candida albicans [4] was 25 µg/mL; in the experiment with Candida albicans [1], over 100 µg/mL; against Staphylococcus aureus [5], 3.5 µg/mL; in experiment [6], 12 µg/mL; in experiment [2], 100 µg/mL; in the experiment on Staphylococcus aureus [7] it was over 100 µg/mL.
As for H-CFQWQRNMRKAR-OH, the MIC99 in the experiment with Candida albicans [4] was 25 µg/mL; with Candida albicans [1], 50 µg/mL; against Staphylococcus aureus [5], 3.5 µg/mL; in experiment [6] it was 12 µg/mL; in experiment [2], 50 µg/mL; with Staphylococcus aureus [7] it was over 100 µg/mL.
Consider H-CFQWQRNMRKVA-OH, for which the MIC99 was 25 µg/mL against Candida albicans [4]; over 100 µg/mL in the experiment on Candida albicans [1]; 7 µg/mL against Staphylococcus aureus [5]; 12 µg/mL in experiment [6]; over 100 µg/mL in experiment [2]; over 100 µg/mL with Staphylococcus aureus [7].

The record behind these values is ChEMBL document CHEMBL1212784, “Structure-microbicidal activity relationship of synthetic fragments derived from the antibacterial alpha-helix of human lactoferrin” (2010).
